ChEMBL document CHEMBL4513216, “Probing the Open Global Health Chemical Diversity Library for Multistage-Active Starting Points for Next-Generation Antimalarials” (ACS Infect Dis, 2020)

test: Toxicity liver stage against HepG2, at 10uM; assay type: cell-based; design: test concentration 10 uM, cell line HepG2-A16-CD81EGFP; settings: human, HepG2-A16-CD81EGFP cells; read-out: INHIBITION
Procedure, shortened: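 Uninfected HepG2-A16-CD81EGFP cells, 3 × 10^3 per well, 1536-well, plated on prespotted compound at 10 μM final, parasite-free screening media added to match infected plates; puromycin 10 μM positive, DMSO 0.5% negative; run in parallel with 48 h PbLuc assay at 37 °C, 5% CO2; viability by CellTiter-Glo luminescence, normalized to controls.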

Structure (SMILES)	cytotoxicity at 10 µM
O=C(NCCn1cccc1)C1CCC(=O)N(C2CCCC2)C1 (stereo not given)	0.622%
O=C(O)c1ccc(C2CCCN(Cc3ccc(-c4cc[nH]n4)o3)C2)cc1 (stereo not given)	-2.43%
CC(C)CN1C(=O)CO[C@@H]2CN(C(=O)C3CCOCC3)C[C@H]21	-88.1%
CCOCc1cncc2c1CCN(S(=O)(=O)c1ccc(C)cc1)C2	11.2%
COc1cc2cc3c(nc2cc1OC)OCCN(CC1CC1)C3	5.37%
Cc1c(CN2C[C@H](O)[C@@H](N3CCOCC3)C2)[nH]c2ccc(F)cc12	5.86%
Cc1n[nH]c(C)c1CN1CC[C@@H]2[C@@H](CCC(=O)N2CCc2c[nH]cn2)C1	-3%
CN(C)CCNCCC(c1ccccc1)C1CCOC(C)(C)C1 (stereo not given)	-5.67%
CC(C)C(=O)N1CCCC1C(=O)Nc1ccc(F)c(F)c1 (stereo not given)	-1.57%
Cc1nnc(N(CCC#N)CCC#N)s1	-0.402%
Cc1cc(C)n(-c2cccc(C(=O)Nc3n[nH]c(C4CCCO4)n3)c2)n1 (stereo not given)	-4.44%
Cc1ccc(C(=O)NC2CCCN(S(C)(=O)=O)C2)c(=O)[nH]1 (stereo not given)	10.6%
CCOC(=O)CSc1nnc([C@@H](N)C(C)C)o1	0.979%
COCC1CN(Cc2ccc(F)cc2)Cc2nnn(CC3CC3)c21 (stereo not given)	3.4%
O=C(NCc1ccccc1CO)Nc1ccc2c(c1)CCO2	11.4%
Cc1nc(C(=O)N2CCCCC2)nn1-c1ccccc1Cl	-6.46%
CCc1ocnc1C(=O)N1CCC2(CC1)OCC(C)O2 (stereo not given)	4.44%
O=C(CC1CC1)NCc1cn2c(n1)CN(C(=O)c1cccnc1)CC2	1.03%
CNC(=O)C1CCN(C(=O)NCc2ccc(-c3ccn[nH]3)cc2)CC1	-4.22%
Cn1nc(CN2CCCC2)c2c1CN(C(=O)c1cnccn1)CC2	-147%
O=c1ccc(-n2cccn2)nn1CCNS(=O)(=O)c1ccc(F)c(Cl)c1	1.48%
Cc1n[nH]c(C)c1CC(=O)N1CCC2(CC1)CN(C)CCN2C	1.73%

Structure (SMILES)	cytotoxicity at 10 µM
CCc1ccc(S(=O)(=O)Nc2cn(C)cc(Br)c2=O)cc1	-10.8%
COCCCn1c(CN2CCSCC2)cnc1S(=O)(=O)C1CCCC1	-3.89%
O=C(c1cnc(-c2cccs2)s1)N1CCCC(n2cccn2)C1 (stereo not given)	-10.8%
COCCCC1(C(=O)O)CCCN(Cc2cc3c(cc2C)OCCO3)C1 (stereo not given)	-2.3%
CCN1CCc2[nH]cnc2C12CCN(c1ccc(Cl)c(C(=O)O)n1)CC2	2.74%
O=c1[nH]c(NCc2cccc(-c3ccccc3)c2)nc2c1CCNC2	3.3%
Cc1nc(-c2noc3ccc(C(=O)NCCN4CCOCC4)cc23)co1	15%
O=S(=O)(N1CCOCC1)N1CCOC(CCc2ccccc2)C1 (stereo not given)	-2.55%
Cc1ccc(-n2nnc(C(=O)NCCS(N)(=O)=O)c2C2CC2)cc1	-5.21%
O=C(Nc1ccccc1CCc1ccccn1)NC1CCOCC1	6.1%
O=C(c1ccc2[nH]ccc2c1)N1Cc2nc(CN3CCCC3)oc2C1	6.98%
CCc1cnc(C)nc1NC1CC(=O)N(CC2CCCCC2)C1 (stereo not given)	-6.38%
CC(=O)N1N=C(c2cccs2)OC1C(=O)Nc1ccccc1 (stereo not given)	-5.58%
Cc1c(Cl)cccc1S(=O)(=O)N1CCC2(CC1)OCCS2	4.19%
Cc1nn(C)c2c(NCc3ccccc3F)nc(C3CC3)nc12	15.5%
CCOCC1COCCC12CCN(C(=O)CC1=CCCCC1)CC2 (stereo not given)	2.99%
N#Cc1ccc(NCc2cccnc2N2CCC(C(N)=O)CC2)cn1	-47.9%
CCOc1ccc(C(=O)NC2CCN(c3ncccn3)CC2)cc1C	-10.1%
COCCC(=O)N(C)Cc1nc(C(F)(F)F)cs1	23.3%
N#Cc1cccc(OCCN2CCOC(Cn3cccn3)C2)c1 (stereo not given)	-1.3%
COc1cc(C2(C(=O)NC3CCC4(CC3)OCCO4)CC2)ccc1C	-13.2%
Cc1cccc(N2CCC3(CCN(Cc4ccccn4)CC3)CC2)n1	4.17%

Structure (SMILES)	cytotoxicity at 10 µM
Cc1nnc(CN(Cc2ccc(Cl)c(Cl)c2)C2CC2)o1	4.85%
Cc1ccc(C(=O)N2CC(C(N)=O)O[C@H](C)C2)c(F)c1 (stereo not given in full)	-5.43%
O=C(C[S+]([O-])Cc1csc(C2CCCC2)n1)NC1CCCC1 (stereo not given)	-38.2%
CNC(=O)Cc1ccccc1NC(=O)N[C@H]1c2ccccc2C[C@H]1O	-36.1%
CN(Cc1ccco1)Cc1ccccc1CNC(=O)c1cc[nH]n1	-8.11%
Cc1nccn1-c1ccc(C(C)NCCc2ccccn2)cc1 (stereo not given)	10.4%
CN(C)c1cccc(C(=O)NCC2(O)CCOCC2)c1	10.3%
CCn1cc(C(=O)N(C)Cc2c(F)cccc2Cl)cn1	-4.66%
O=C(Nc1cc(-c2ccccc2)on1)N1CCN(CCO)CC1	3.3%
CC(C)(C)n1ncc2c(=O)[nH]c(N3CCC4(CCCCC4)C3)nc21	-7.72%
CC(=O)N[C@@H]1CN(Cc2ccco2)C[C@H]1c1ccc(C)o1	-3.33%
O=C(C1CCOCC1)N1CC[C@@H](O)[C@@H]1Cc1ccccc1	0.375%
CC(C)c1ocnc1C(=O)N1CCCC(c2ccn[nH]2)C1 (stereo not given)	-3.92%
CN(Cc1ccco1)C1COC2(CCN(Cc3nccs3)CC2)C1 (stereo not given)	2.93%
Cn1c(NC(=O)CCS(=O)(=O)C2CCCC2)nc2cc(Cl)ccc21	7.42%
NC(=O)CSCC(=O)NC1(c2cccc(Br)c2)CC1	-13.9%
Cc1nc(-c2ccncc2)ncc1C(C)NC(=O)CN1CCCCC1 (stereo not given)	1.47%
O=C(CC1CCc2ccccc21)NCCSc1ccccn1 (stereo not given)	-0.214%
Cn1cc2ncn([C@H]3CCN(Cc4ccccc4)C3)c(=O)c2n1	2.89%
Cn1cnnc1C1CCN(c2cncc(-n3cccn3)n2)CC1	-8.37%
CCOc1ccc(NC(=O)Nc2cc(N3CCCCC3)ncn2)cc1	2.21%
Cc1cc(C(=O)N2CCC3(CC2)CN(CCN(C)C)C(=O)O3)nc(C)n1	2.92%

Structure (SMILES)	cytotoxicity at 10 µM
CC(C)n1cnc2c(N3CCCC3)nc(C3CCNCC3)cc21	-3.03%
Cc1cc(CN2C[C@@H](C)[C@@]3(CCN(C)C3=O)C2)oc1C	8.34%
COc1c(F)cc(CN2CCC3(CC2)CN(C)C(=O)O3)cc1Cl	8.08%
O=C(C1CCC1)N1C[C@H]2CC[C@@H](C1)N(S(=O)(=O)c1cccnc1)C2	-3.65%
Cc1nnc(CN(C)C2CCN(Cc3nnc(C4CCC4)o3)C2)n1C (stereo not given)	-8.15%
O=C(NCCOC1CCCCC1)c1ccc(-c2ccco2)[nH]c1=O	-8.08%
CC(C)Cc1noc(CN2CCCC2c2noc(C3CC3)n2)n1 (stereo not given)	-12.9%
Cc1cc(NC(=O)NCc2ccc(C)s2)no1	-5.29%
NC(=O)CCC1CCCN(c2ccc3ccc(F)cc3n2)C1 (stereo not given)	-0.386%
Cc1noc(C)c1CN(C)C(=O)c1cnc(C2CC2)nc1O	-4.65%
COc1ccc(-c2nc3c([nH]2)CCNC3)c(OC)c1OC	0.786%
CN1CCc2[nH]cnc2C12CCN(C(=O)CCc1cccs1)CC2	-1.19%
Cc1nc(CN2CCC3(CCCN(Cc4cccnc4)C3)C2=O)cs1 (stereo not given)	20.8%
Fc1cccc(-c2nc(CN3CCOC(Cn4cncn4)C3)co2)c1 (stereo not given)	-11.4%
O=C(c1cocn1)N1CCC2(CC1)COC(COCc1ccccn1)C2 (stereo not given)	-116%
Cc1ccc(C(=O)NCC(O)CN2CCCC2=O)c(C)c1 (stereo not given)	-6.68%
COc1ccc(S(=O)(=O)NC(=O)COC2CCCCC2)cc1C	-3.56%
CCOCC1CN(Cc2cccc(C#N)c2)Cc2nccn2C1 (stereo not given)	-8.22%
CO[C@H]1CCN(C2CCC2)[C@@H]2CN(Cc3ccncc3)C[C@H]12	8.13%
CCn1nc(C)c(CNC(=O)C2COc3ccccc3C2)c1C (stereo not given)	9.39%
Cc1noc(C2CCN(C(=O)CN(C)c3ccc(Cl)cn3)CC2)n1	-6.98%
CNC(=O)c1ccc(C2CN(c3cc(C)nc(N)n3)CCO2)nc1 (stereo not given)	2.02%

Structure (SMILES)	cytotoxicity at 10 µM
O=c1[nH][nH]c2cn(-c3ccccc3)c(=O)n12	4.6%
NCC(CO)Cc1cccc(OC(F)(F)F)c1 (stereo not given)	3.2%
O=C(CN1C(=O)c2ccccc2CS1(=O)=O)c1ccccc1	15.3%
COc1ccccc1OCCNCc1c(C)nn(C)c1N(C)C	-2.9%
CS(=O)(=O)CCCNC(=O)C1(c2cccc(Cl)c2)CC1	-2.26%
CN1CC(c2cc(O)nc(NCc3ccccc3Cl)n2)CC1=O (stereo not given)	-20.2%
Cc1ccoc1C(=O)N1CC[C@H]2[C@@H]1CCC(=O)N2c1cccnc1	-70.4%
COC(=O)C1CCN(C(=O)c2ccc(NS(C)(=O)=O)c(C)c2)CC1	-1.04%
CNS(=O)(=O)c1cc(C(=O)NC2COc3ccccc3C2)ccc1OC (stereo not given)	18.9%
COC(=O)NCC1CCC2(CCNCC2)O1 (stereo not given)	1.82%
CC(C)(C)S(=O)(=O)c1ccc(N2CCC(n3cccn3)CC2)cn1	22.3%
N#Cc1cc(F)c(N2CCC(NS(=O)(=O)c3cccs3)CC2)c(F)c1	8.76%
Cc1ncnc2c1CCN(C(=O)c1cccc(F)c1)CC2	8.27%
COC(=O)CN(C(=O)c1cc(C(C)C)no1)c1cccc(F)c1	11.3%
Nc1ncccc1CN1C[C@@H](C(=O)O)[C@H](c2cccc(F)c2)C1	-11.1%
O=C(NCCCOC1CCOC1)NC(C1CC1)C1CC1 (stereo not given)	-5.36%
CCN1CCC2(CN(C(C)=O)CC23CCN(CC2CC2)CC3)C1=O (stereo not given)	3.94%
Cc1cc(C)n(C2CN(CC(=O)NC3CCS(=O)(=O)C3)C2)n1 (stereo not given)	-9.41%
CCOc1ccc(C(F)(F)F)cc1NCc1cc(C)on1	-49.3%
Oc1ccc(Cl)cc1CNCc1ccccc1C(F)(F)F	2.67%
CC(C)NC(=O)CC1COC2(CCN(Cc3ccco3)CC2)C1 (stereo not given)	-0.567%
COCCOc1cccc(CNCc2ccc(-n3cncn3)nc2)c1	-11.8%
